The text below walks through data of ChEMBL document CHEMBL4513216, “Probing the Open Global Health Chemical Diversity Library for Multistage-Active Starting Points for Next-Generation Antimalarials” (ACS Infect Dis, 2020).

Structures are written as SMILES.

A short description of this data set: Toxicity liver stage against HepG2, at 10uM. The class given is cell-based. Further details: test concentration 10 uM, cell line HepG2-A16-CD81EGFP. The following applies: human, HepG2-A16-CD81EGFP cells; read-out: INHIBITION
The essentials:
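Uninfected HepG2-A16-CD81EGFP cells, 3 × 10^3 per well, 1536-well, plated on prespotted compound at 10 μM final, parasite-free screening media added to match infected plates; puromycin 10 μM positive, DMSO 0.5% negative; run in parallel with 48 h PbLuc assay at 37 °C, 5% CO2; viability by CellTiter-Glo luminescence, normalized to controls.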
In the case of `O=c1[nH]c(-c2ccncc2)ncc1-c1ccnc(N2CCOCC2)n1`, the cytotoxicity at 10 µM is -1.2%. The figure for `CCN(Cc1ccc2c(c1)OCO2)C(=O)c1ccc(C)[nH]c1=O` is -7.21%. Consider `CC(=O)N1N=C(c2ccccc2)OC1C(=O)NCCc1ccc(C)cc1` (stereo unspecified), for which the cytotoxicity at 10 µM was determined as 0.0915%. `O=C(c1sccc1-n1cnnn1)N1CCC(Cc2ccccc2)CC1`: the cytotoxicity at 10 µM is 9.49%. For `Cc1ccccc1OCCN(C)Cc1noc(CC(C)C)n1`, the cytotoxicity at 10 µM is -6.99%.

Take `CS(=O)(=O)c1cnc(N2CCCC2)nc1C1CCN(C(=O)C2CC2)CC1`: the cytotoxicity at 10 µM was 1.45%. As to `Cc1nc(C)n(CC2CN(CCOCC(F)(F)F)CCO2)n1` (stereo unspecified), the cytotoxicity at 10 µM was -1.95%.

Turning to `CCc1cc(C(F)(F)F)c2c(C3CCN(C(=O)COC)CC3)noc2n1`, the cytotoxicity at 10 µM came to 14%. As for `CCc1nc2c(N3CCC4(CC3)CC(=O)N(CC(C)C)C4)ncnc2o1`, the cytotoxicity at 10 µM came out at 16.2%. Consider `Cc1ccc(C(=O)NC2CCN(C(C)C)C2)c(=O)[nH]1` (stereo unspecified), for which the cytotoxicity at 10 µM stood at 5.26%. For `Cc1ccc(N2C(=O)N[C@@H]3CCN(C(=O)C4CC4)[C@@H]3C2=O)cc1`, the cytotoxicity at 10 µM came to 3.85%. The same measure for `O=C(NCCC1CCN(CC(F)(F)F)CC1)C1CCCO1` (stereo unspecified): 5.48%; for `Cn1nc2c(cc1=O)CN(Cc1nc(-c3ccccn3)no1)CC2`: -3.51%. The figure for `CCN1CC2(CC1=O)CN(C(=O)NC)CCN(S(C)(=O)=O)C2` (stereo unspecified) is -6.29%; for `CN(Cc1cnc(N)nc1)CC1CCCN(CCc2ccc(Cl)cc2)C1` (stereo unspecified) it is -0.849%; for `CCC1CN(CC(=O)NCCC#N)CCO1` (stereo unspecified) it is 2.28%. The same measure for `O=C(CCc1cccs1)N1CCCC(N2CCNC2=O)C1` (stereo unspecified): -6.7%; for `CC(CO)(CO)NC(=O)C1CCC(=O)N(Cc2ccc(Cl)cc2)C1` (stereo unspecified): -4.71%; for `O=C(CSc1ccc2c(c1)OCCO2)NS(=O)(=O)c1ccccc1F`: 1.98%. `CS(=O)(=O)N1CC[C@]2(O)CCN(c3cc(C#N)ccn3)C[C@@H]2C1`: the cytotoxicity at 10 µM is 6.36%. The same measure for `Cc1nc(CN2C[C@@H](CN3CCOCC3)[C@@H](CO)C2)c2ccccn12`: 0.363%; for `c1ncn(CC2CCCN(Cc3cn4ccsc4n3)C2)n1` (stereo unspecified): -7.04%; for `CN1C(=O)CCc2cc(NS(=O)(=O)Cc3cccc(F)c3)ccc21`: 3.6%. For `C[C@@H](CO)Nc1nccc(-c2cnc3sc(Cl)cn3c2=O)n1`, the cytotoxicity at 10 µM amounted to 2.52%.

`COCC1CN(c2ccc(Cl)cc2C#N)CCO1` (stereo unspecified): the cytotoxicity at 10 µM is 11.1%. The same measure for `Cc1cc(C)n(CC2CN(CC(=O)Nc3cccnc3)CCO2)n1` (stereo unspecified): -3.1%; for `COC(=O)CCC(=O)N1CCC2(CN(Cc3ccccc3F)C2)C1`: 5.58%.

As to `CCCc1cc(=O)n(CC(=O)NCCOC)c(-n2nc(C)cc2C)n1`, the cytotoxicity at 10 µM came out at 1.69%. The same measure for `c1cn(-c2cncc(C3CCNCC3)n2)cn1`: -32.5%; for `O=C(NCc1cc[nH]n1)N1CCCC(N2CCCC2)C1` (stereo unspecified): -3.18%. `Cc1cc(F)c2c(c1)CCCN2C(=O)c1cncc(Br)c1`: the cytotoxicity at 10 µM was 1.25%. For `COc1cccc(OC)c1C(=O)N1CC(=O)N(C2CCC2)CC(O)C1` (stereo unspecified), the cytotoxicity at 10 µM was -5.59%. The figure for `CCCc1nc(Cn2c(=O)n(C)c3ccccc32)no1` is -43%. As for `CNc1nc(N2CCN(CC=C(C)C)C(CCO)C2)nc2c1CCC2` (stereo unspecified), the cytotoxicity at 10 µM is -0.6%.

As for `CC(C)CNC(=O)CN(C)S(C)(=O)=O`, the cytotoxicity at 10 µM came to 13.7%.

For `NC(=O)Cn1c(SCc2noc(-c3ccsc3)n2)nnc1C1CC1`, the cytotoxicity at 10 µM amounted to 15.4%. For the compound `CC1c2ncc(CNC(=O)C3CC3)n2CCN1CC1CCC1` (stereo unspecified), the cytotoxicity at 10 µM is -3.15%.

As to `O=C(NCCOc1ncc(Cl)cc1Cl)c1ccncc1F`, the cytotoxicity at 10 µM is -3.78%.

Turning to `CN(Cc1ccc(F)cc1)C(=O)Nc1cccnc1N1CCCC1`, the cytotoxicity at 10 µM is -4.26%. The same measure for `CCn1c(C)nnc1CN(C)C1CCN(Cc2cnc(C)cn2)C1` (stereo unspecified): 14.6%; for `N#Cc1cccc(CN2CCO[C@@H]3CNC[C@@H]32)c1`: 8.94%. For the compound `COCC1CC2(CCN(Cc3cccc(C#N)c3)CC2)CN1C(C)C` (stereo unspecified), the cytotoxicity at 10 µM was determined as 0.866%.

`CCc1ncc(CN2C[C@@H]3C[C@@H](O)CN3C[C@@H]2Cc2ccccc2)cn1`: the cytotoxicity at 10 µM was -5.02%. Turning to `CC1CCN(CCNC(=O)C(C)n2cncn2)CC1` (stereo unspecified), the cytotoxicity at 10 µM was -9.12%. Regarding `CC(C)N1[C@@H](C(=O)NCCN(C)C)C[C@H]2CN(c3ncccn3)C[C@H]21`, the cytotoxicity at 10 µM amounted to 8.73%.

With `CCN(C(c1ccc(OC)cc1)c1cccnc1)S(C)(=O)=O` (stereo unspecified), the cytotoxicity at 10 µM worked out at 9.62%. The figure for `Cc1cc(CN2C[C@@H]3COC[C@]3(CNC(=O)c3ccno3)C2)no1` is 1.18%; for `CCC(C)NC(=O)CCNC(=O)c1c[nH]cc1-c1cccc(OC)c1` (stereo unspecified) it is 6.98%; for `O=c1c2cccnc2cnn1CC(O)c1ccc(Br)cc1` (stereo unspecified) it is -2.59%. The figure for `O=C(O)c1nn(CC2CC2)c2c1CN(S(=O)(=O)c1cccnc1)CC2` is 3.16%; for `Cc1nc2n(n1)CC(NCc1ccc(Cl)c3cccnc13)CC2` (stereo unspecified) it is -8.81%.

Consider `Cc1cc(N2CCCC2c2cccnc2)nc(C)n1` (stereo unspecified), for which the cytotoxicity at 10 µM was -8.3%.

As for `O=C(NCc1cccs1)NCC1(O)CCc2ccccc2C1` (stereo unspecified), the cytotoxicity at 10 µM is -13.8%. The same measure for `CCCNS(=O)(=O)c1ccc2[nH]c(=O)cc(C)c2c1`: -3.37%; for `CC(=O)NS(=O)(=O)c1ccc(F)c(C(F)(F)F)c1`: -4.73%; for `Cn1cnc(-c2nc(C(=O)NCC3CCCO3)c3ccccn23)c1` (stereo unspecified): -109%. The figure for `CC(C)(C)CN(CCC#N)C(=O)c1cccc(CC#N)c1` is 7.05%. The figure for `O=C(NCc1ccncc1)N(Cc1ccccc1F)C1CC1` is -3.32%; for `Cc1ccc(NC2CCN(C(=O)COc3cccc(F)c3)CC2)nn1` it is 3.11%.

Consider `Cc1ccc(-c2nc(CN3CCN(C(=O)C4CC4)CC3)cs2)o1`, for which the cytotoxicity at 10 µM was -12.6%. The figure for `CN(CCn1cccn1)C1CCCN(Cc2noc(C3CC3)n2)C1` (stereo unspecified) is 15%. Turning to `COCCCNC(=O)Cn1nnc(-c2cc3ccccc3o2)n1`, the cytotoxicity at 10 µM is 6.43%. In the case of `Cc1cc(C)n(CC(=O)N2CCCCC2CCN2CCCC2=O)c(=O)n1` (stereo unspecified), the cytotoxicity at 10 µM is 5.09%. Take `COc1ccc(NC(=O)CSc2ccc3nncn3n2)c(OC)c1`: the cytotoxicity at 10 µM was 3.94%.

Regarding `CN1CCN(Cc2ccc(Cl)cc2)CC1C(=O)O` (stereo unspecified), the cytotoxicity at 10 µM is -2.31%. Take `CCNC(=O)N1C[C@@H]2OCC(=O)N(CC3CCCCC3)[C@@H]2C1`: the cytotoxicity at 10 µM was -4.04%. The figure for `CCCS(=O)(=O)NC(C)C(=O)NCc1ccc(N2CCN(C)CC2)nc1` (stereo unspecified) is -20.9%; for `CSCC(C)(O)CNC(=O)c1ccc(Br)cc1F` (stereo unspecified) it is 0.537%; for `Cc1cc(C)c2cc(CNC3CCCCC3)c3nn(C)c(=O)n3c2c1` it is -4.55%. Consider `O=C(NCCn1cccc1)C1CCCN(C2CCCC2)C1` (stereo unspecified), for which the cytotoxicity at 10 µM was determined as 0.301%. With `C[C@@H]1CN(CCC(=O)NCc2ccccc2Cl)CC[C@@]1(O)C1CCC1`, the cytotoxicity at 10 µM is -3.21%. The same measure for `CC(C)N(C(=O)c1csc(-c2ccoc2)n1)C1CCOCC1`: -1.18%; for `CC(NC(=O)c1cc(Br)c2c(c1)OCCO2)C(N)=O` (stereo unspecified): -1.06%. For `CC(C)c1noc(C(C)N2CCN(Cc3cccnc3)CC2)n1` (stereo unspecified), the cytotoxicity at 10 µM was -5.44%.

As for `CN(Cc1cccc(OCCO)c1)Cc1cccc2ncccc12`, the cytotoxicity at 10 µM was determined as 26%. The figure for `CCOC1COC2(CCN(Cc3ccc(C)cc3)CC2)C1` (stereo unspecified) is -8.28%; for `COc1ccccc1Oc1ncccc1CNC(=O)[C@H](N)CC(C)(C)C` it is -1.73%. As to `CCN(C)C(=O)c1cccc(C(=O)N(C)Cc2cccc(O)c2)c1`, the cytotoxicity at 10 µM was 11.7%. The figure for `COCC1CC2(CCN(Cc3ccccn3)CC2)CN1c1ncccn1` (stereo unspecified) is 14.4%; for `CC1(C)CN(C(=O)c2ccc3nncn3c2)CCS1` it is -4.5%; for `Cc1cnc(N2CCO[C@@H]3CC(COCc4cccnc4)C[C@H]32)nc1` (stereo partly specified) it is 3.93%. Take `Cn1cc(-c2nc(CN3CCc4c(ncn4C)C3)cs2)cn1`: the cytotoxicity at 10 µM is -6.54%.

In the case of `CN(C)C(=O)c1ccc(NCCNc2ccc3ccccc3n2)nc1`, the cytotoxicity at 10 µM is 4.63%.

For `Cc1cc(CCC(=O)N2CCCC2)nc(C2CCCN2)n1` (stereo unspecified), the cytotoxicity at 10 µM was determined as 5.91%. With `CCn1cc(Br)c(C(=O)NCc2cnn(C)c2)n1`, the cytotoxicity at 10 µM was -11.9%. The same measure for `Cn1cc(CNCC(c2ccc(Cl)cc2)n2cccn2)cn1` (stereo unspecified): 1.21%. The figure for `Cc1cnc(NC(=O)c2ccc(C3CCCN3CC(C)C)s2)s1` (stereo unspecified) is 9.45%; for `O=C(CNC(=O)C1(c2ccc(F)cc2F)CCC1)Nc1cccnc1` it is -5.82%; for `NC(=O)N1CCCN(CCc2nc(-c3cccc(Cl)c3)no2)CC1` it is 14.8%. `COCCCC1(CO)CCCN(Cc2ccc(F)c(OC)c2)C1` (stereo unspecified): the cytotoxicity at 10 µM was -142%.

Consider `O=C(NCc1csc(Cc2ccccc2)n1)C1NCCc2[nH]cnc21` (stereo unspecified), for which the cytotoxicity at 10 µM is -4.32%. The figure for `COc1ccc2c(c1)C1(CCN(Cc3cccnc3)CC1)N(C)CC2` is -161%; for `CC(C)N(C)Cc1cn2c(n1)CN(Cc1ccsc1)CC2` it is -16.1%. The same measure for `O=c1c(-c2ccnc(NC3CCOCC3)n2)cnc2sc(Cl)cn12`: -0.962%; for `c1cnn(CCN2CCOC(Cn3cncn3)C2)c1` (stereo unspecified): -0.498%; for `CC(=O)c1cnc(NCCc2csc(-c3cnccn3)n2)nc1C`: 6.09%.
